Assay results taken from ChEMBL document CHEMBL3868630, “Synthesis, anti-proliferative activity, SAR study, and preliminary in vivo toxicity study of substituted N,N'-bis(arylmethyl)benzimidazolium salts against a panel of non-small cell lung cancer cell lines” (Bioorg Med Chem, 2017).

Key:
[1] = Cytotoxicity against human HOP92 cells assessed as cell growth at 10 uM after 48 hrs by SRB assay relative to control; assay type: functional; details: HOP-92, 48 h, read-out: Activity
[2] = Cytotoxicity against human NCI-H1975 cells assessed as decrease in cell viability after 72 hrs by MTT assay; assay type: functional, cell-based; details: NCI-H1975, 72 h
Summary of the method: (§1)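 Cells kept in RPMI 1640 with 10% FBS at 37 °C, 5% CO2, passaged every 2-3 days; seeded at 5,000-7,000 cells/well and left 24 h. Compounds dissolved in 1% DMSO, diluted in fresh medium to 1, 4, 16 and 32 µM, added in sextuplicate; 72 h exposure. MTT added for 3-4 h, medium removed, DMSO added for 15 min at 37 °C, OD read at 540 nm.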

[3] = Cytotoxicity against human HOP62 cells assessed as cell growth at 10 uM after 48 hrs by SRB assay relative to control; assay type: functional; details: HOP-62, 48 h, read-out: Activity
[4] = Cytotoxicity against human HCC827 cells assessed as decrease in cell viability after 72 hrs by MTT assay; assay type: functional, cell-based; details: HCC827, 72 h; summary of the method: as §1
[5] = Cytotoxicity against human NCI-H460 cells assessed as cell growth at 10 uM after 48 hrs by SRB assay relative to control; assay type: functional; details: NCI-H460, 48 h, read-out: Activity
[6] = Cytotoxicity against human EKVX cells assessed as cell growth at 10 uM after 48 hrs by SRB assay relative to control; assay type: functional; details: read-out: Activity
[7] = Cytotoxicity against human NCI-H460 cells assessed as decrease in cell viability after 72 hrs by MTT assay; assay type: functional, cell-based; details: NCI-H460, 72 h; summary of the method: as §1
[8] = Cytotoxicity against human A549 cells assessed as cell growth at 10 uM after 48 hrs by SRB assay relative to control; assay type: functional; details: A549, 48 h, read-out: Activity
[9] = Cytotoxicity against human NCI-H322M cells assessed as cell growth at 10 uM after 48 hrs by SRB assay relative to control; assay type: functional; details: read-out: Activity
[10] = Aqueous solubility of the compound; assay type: physicochemical
[11] = Cytotoxicity against human A549 cells assessed as decrease in cell viability after 72 hrs by MTT assay; assay type: functional, cell-based; details: A549, 72 h; summary of the method: as §1
[12] = Cytotoxicity against human NCI-H23 cells assessed as cell growth at 10 uM after 48 hrs by SRB assay relative to control; assay type: functional; details: NCI-H23, 48 h, read-out: Activity
[13] = Cytotoxicity against human NCI-H226 cells assessed as cell growth at 10 uM after 48 hrs by SRB assay relative to control; assay type: functional; details: NCI-H226, 48 h, read-out: Activity
[14] = Cytotoxicity against human NCI-H522 cells assessed as cell growth at 10 uM after 48 hrs by SRB assay relative to control; assay type: functional; details: NCI-H522, 48 h, read-out: Activity

| SMILES | growth at 10 µM [1] [%] | IC50 [2] [µM] | growth at 10 µM [3] [%] | IC50 [4] [µM] | growth at 10 µM [5] [%] | growth at 10 µM [6] [%] | IC50 [7] [µM] | growth at 10 µM [8] [%] | growth at 10 µM [9] [%] | solubility [10] [µg/mL] | IC50 [11] [µM] | growth at 10 µM [12] [%] | growth at 10 µM [13] [%] | growth at 10 µM [14] [%] |
| --- | --- | --- | --- | --- | --- | --- | --- | --- | --- | --- | --- | --- | --- | --- |
| COC(=O)c1cc2c(cc1C(=O)OC)[n+](Cc1ccc3ccccc3c1)cn2Cc1ccc2ccccc2c1.[Br-] | 84.7 | 15 | 78.8 | 20 | 94.5 | 94.3 | 26 | 92.2 | 90.6 | < 500 | 23 | 93.2 | 77.7 | 77.3 |
| S=c1n(Cc2ccc3ccccc3c2)c2ccccc2n1Cc1ccc2ccccc2c1 | 83.4 | > 30 | 81.9 | > 30 | 69.8 | 93.1 | > 30 | 87.6 | 92.6 | < 500 | > 30 | 93.1 | 73.5 | 88.2 |
| OCCCc1n(Cc2ccc3ccccc3n2)c2ccccc2[n+]1Cc1ccc2ccccc2n1.[Cl-] | 47.9 | 7 | 87.5 | 17 | 91.8 | 97.8 | 11 | 93.2 | 91.7 | < 500 | 25 | 75 | 79.8 | 60 |
| COCCOCCOCc1n(Cc2ccc3ccccc3n2)c2ccccc2[n+]1Cc1ccc2ccccc2n1.[Cl-] | -22.1 | < 1 | 20.8 | 4 | 16.5 | 71.6 | 4 | 39.4 | 47.4 | 42200 | 9 | 12.8 | 37.9 | -1.7 |
| COCCc1n(Cc2ccc3ccccc3c2)c2ccccc2[n+]1Cc1ccc2ccccc2c1.[Br-] | -53.1 | 2 | -19.1 | 3 | -65.3 | 4.7 | 3 | 4.72 | 5.25 | < 500 | 3 | -24.3 | -7.12 | -54.4 |
| CCc1n(Cc2ccc3ccccc3c2)c2ccccc2[n+]1Cc1ccc2ccccc2c1.[Br-] | 21.9 | < 1 | 81.3 | 4 | 53.6 | 76.7 | 3 | 74.2 | 90.7 | < 500 | 3 | 28.8 | 64.9 | 12.1 |
| COC(=O)CCc1n(Cc2ccc3ccccc3c2)c2ccccc2[n+]1Cc1ccc2ccccc2c1.[Br-] | -34.4 | 2 | 19 | 4 | 6.29 | 42.1 | 4 | 38.3 | 36.6 | < 500 | 8 | -7.39 | 17.7 | -29.4 |
| O=c1n(Cc2ccc3ccccc3c2)c2ccccc2n1Cc1ccc2ccccc2c1 | 79.9 | 19 | 62.8 | > 30 | 74.6 | 79.5 | > 30 | 85.2 | 81.6 | < 500 | > 30 | 77.7 | 83.9 | 73.4 |
